# High-throughput results: PubChem, several laboratories
# Shown are actives, neighbours in structure and some others; about 4% of the full set was active somewhere.
# TAAR1 antag: human TAAR1 antagonism. Q96RJ0. 360,000 compounds, 1.5% hits. inhibition, % at 3 µM. CHO RD-HGA16 TAAR1, Fluo-8 calcium fluorescence, antagonist;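 active = inhibition above a per-plate cutoff, the mean inhibition of test compounds on that plate plus 3 SD, cut at about 49% in these data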;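 also: 0% = DMSO plus EC80 beta-PEA response and 100% = DMSO alone without agonist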
# Target sequence (Q96RJ0 whole entry, looked up): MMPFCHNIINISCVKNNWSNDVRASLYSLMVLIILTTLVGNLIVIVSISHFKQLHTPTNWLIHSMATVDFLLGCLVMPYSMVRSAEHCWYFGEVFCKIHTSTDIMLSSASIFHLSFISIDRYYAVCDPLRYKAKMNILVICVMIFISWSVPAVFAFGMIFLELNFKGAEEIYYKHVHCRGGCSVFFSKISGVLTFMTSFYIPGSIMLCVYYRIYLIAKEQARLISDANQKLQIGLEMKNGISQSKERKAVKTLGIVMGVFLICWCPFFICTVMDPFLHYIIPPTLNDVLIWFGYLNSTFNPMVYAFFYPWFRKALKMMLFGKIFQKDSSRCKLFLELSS
#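 Test system: RD-HGA16 CHO cells with stable hTAAR1 and Gα16 / Probe or stimulus: EC80 β-phenethylamine stimulus / Times: seeding 17-24 h prior, 75-min 37 °C, 30-min RT dye loading / Detection: Fluo-8 calcium-sensitive fluorescence / Read-out basis: % inhibition scaled between DMSO and EC80 PEA controls / Repeats: singlicate, one well per test compound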
# OX1R antag-1: blocks the human orexin 1 receptor. O43613. OX1R-expressing cells, FRET antagonist read-out. inhibition, % at 6.6 µM. 330,000 compounds, 1.8% hits. AID 485270; in the data active = inhibition mostly above about 38%, no sharp cut-off; inactive = mostly below about 40%;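 also: 0% = agonist challenge alone and 100% = reference antagonist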
# Target sequence (O43613 whole entry, looked up): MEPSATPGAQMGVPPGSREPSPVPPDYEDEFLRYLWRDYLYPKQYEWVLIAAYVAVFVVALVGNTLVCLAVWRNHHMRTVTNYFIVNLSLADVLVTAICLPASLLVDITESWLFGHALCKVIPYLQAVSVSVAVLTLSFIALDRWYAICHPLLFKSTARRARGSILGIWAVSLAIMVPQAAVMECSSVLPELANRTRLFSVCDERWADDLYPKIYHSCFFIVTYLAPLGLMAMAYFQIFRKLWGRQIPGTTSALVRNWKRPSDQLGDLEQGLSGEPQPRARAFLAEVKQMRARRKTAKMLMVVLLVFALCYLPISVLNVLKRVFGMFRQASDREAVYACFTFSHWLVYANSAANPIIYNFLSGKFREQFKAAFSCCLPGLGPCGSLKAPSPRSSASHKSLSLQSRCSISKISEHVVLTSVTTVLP
# NTR1 agonist: activates human neurotensin receptor 1. NTR1-U2OS beta-arrestin-GFP spot imaging, agonist mode. activation, % at 20 µM. AID 493036. 330,000 compounds, 0.17% hits. P30989;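 active = activation at or above 40% of the spot to cytoplasm intensity ratio, with at least 20 cells analyzed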;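 also: 0% = DMSO without peptide and 100% = 100 nM NTR1 peptide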
# OX1R antag-2: human HCRTR1 antagonism; O43613; AID 434989; inhibition, % at 5 µM; CHO/OX1R cells, Fluo-8 calcium fluorescence, orexin A; 330,000 compounds, 0.43% hits;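 active = inhibition above its plate's threshold, mean inhibition of all tested compounds on the plate plus 3 SD, cut at about 37% in these data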;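 also: 0% = orexin A challenge wells and 100% = SB-334867-A antagonist wells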
# TAAR1 agonist: agonists of human TAAR1; CHO RD-HGA16 TAAR1, Fluo-8 calcium fluorescence; vehicle wells 0%, saturating PEA agonist 100%; activation, % at 3 µM; AID 624467; 360,000 compounds, 0.99% hits;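 active = activation above the mean activation of all test compounds in the run plus 3 SD, cut at about 38% in these data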
#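 Signal – calcium-sensitive Fluo-8 signal, excitation 470-495, emission 515-575 nm · System – RD-HGA16 (CHO) cells co-expressing Gα16 and hTAAR1 · Incubation – 17-24 h seeding, 75 min 37 °C dye, 30 min RT · Compound dosing – 3 µM single concentration · Repeats – no replicates (n 1)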
# CHO parental Ca: counter-screen: ATP calcium response change in parental CHO cells; inhibition, % at 5.6 µM; AID 463079; parental CHO-K1, ATP-induced calcium, Fluo-8 fluorescence; 330,000 compounds, 0.63% hits;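 active = inhibition above that plate's mean sample inhibition plus 3 SD, cut at about 26% in these data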;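 also: 0% = ATP-challenged DMSO wells and 100% = DMSO wells without ATP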
#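 Test system: untransfected parental CHO cell line. Compound: one dose, 5.6 µM nominal. Detection: intracellular calcium via Fluo-8 no-wash fluorescent dye. Measure: % inhibition. Benchmarks: ATP-challenged DMSO wells low, unchallenged DMSO wells high.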
# nonsel antag count: nonselective antagonist in TAAR1 antagonist counter-screen; 2,400 compounds, 77% hits; counterscreen cell line, calcium fluorescence, antagonist mode; inhibition, % at 3 µM; AID 651780; shares compounds with TAAR1 antag; in the data active = inhibition above about 22%;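 also: CHO-Ga16 host cells stimulated with ATP at an EC80 level; 0% = agonist EC80 plus vehicle and 100% = vehicle without agonist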
# TAAR1 antag conf: human TAAR1 antagonism, confirmed | inhibition, % at 3 µM | 2,400 compounds, 40% hits | shares compounds with TAAR1 antag | TAAR1-expressing cells, fluorescence antagonist read-out | AID 651785; in the data active = inhibition above about 49%;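 also: CHO-Ga16 host cells challenged with agonist PEA near its EC80; 0% = agonist at EC80 plus vehicle and 100% = vehicle with no agonist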
# Ga16 nonsel ag: counter-screen for TAAR1 antagonists: nonselective Ga16 agonists | activation, % at 3 µM | shares compounds with TAAR1 antag | AID 651953 | 2,400 compounds, 18% hits | Ga16-expressing cells, calcium fluorescence, agonist counterscreen; in the data active = activation above about 12%;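 also: 0% = vehicle wells and 100% = saturating stimulus response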
# TAAR1 ag count: counter-screen for human TAAR1 antagonists: TAAR1 agonists; shares compounds with TAAR1 antag; hTAAR1 cell line, fluorescence activation, agonist mode; activation, % at 3 µM; 2,400 compounds, 2% hits; AID 651955; in the data active = activation above about 37%;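 also: CHO cells stably expressing TAAR1 with calcium dye readout; 0% = DMSO vehicle and 100% = full agonist response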
# An asterisk follows results filed as active; . = no result given.
SMILES,TAAR1 antag,OX1R antag-1,NTR1 agonist,OX1R antag-2,TAAR1 agonist,CHO parental Ca,nonsel antag count,TAAR1 antag conf,Ga16 nonsel ag,TAAR1 ag count
COCc1cc(N2CCN(C(=O)OC(C)(C)C)C[C@H]2C)ccc1N1C[C@@H](C)O[C@@H](C)C1,-29.3,.,.,.,-0.1,.,.,.,.,.
Cc1onc(-c2c(F)cccc2Cl)c1C(=O)OCC(=O)NCc1ccccc1,-21.6,8.1,1.6,-7.5,2.1,-24.1,.,.,.,.
O=C1N[C@@H](Cc2ccccc2)COC(=O)[C@@H](Cc2ccc(F)cc2)CC/C=C/C[C@H]1CC(=O)N(CCO)Cc1ccccc1,65.8*,13.4,22.5,20.1,29.9,-10.3,30.5*,43.7,10.6,14.9
C[C@@H]1ON(C)[C@H]2C[C@H]3c4[nH]c5cccc(-c6cccc(F)c6)c5c4CCN3C(=O)[C@@H]12,35.9,.,.,.,12.7,.,.,.,.,.
COc1ccc(C2=NS(=O)(=O)N(C)C(C(=O)Nc3ccc(F)cc3F)=C2)cc1,23.4,6.0,4.3,-9.6,5.9,-5.6,.,.,.,.
Cc1nn(-c2ccccc2)c(C)c1NC(=O)COC(=O)c1ccc(O)cc1O,75.6*,.,1.8,.,21.4,.,29.4*,55.2*,10.2,10.9
COc1cc(OC)c(N(C)S(=O)(=O)c2cccc(C(=O)Nc3nccs3)c2)cc1Cl,63.0*,22.3,2.6,6.8,9.5,-13.4,28.3*,45.0,7.6,3.0
O=C(c1cc(-c2cccs2)nc2ccccc12)N1CCN(S(=O)(=O)c2cccc(F)c2)CC1,52.1*,6.8,2.0,9.1,15.0,-10.4,33.9*,46.1,11.4,12.0
CCN(c1ccccc1)S(=O)(=O)c1ccc(OC)c(NC(=O)Cc2ccc(F)cc2)c1,103.6*,-2.9,-0.5,26.1,-1.4,13.7,8.3,3.1,2.2,0.4
CCOC(=O)c1c(C)[nH]c(C(=O)N/N=C/c2cccc(OC)c2)c1C,55.0*,14.9,4.0,-29.1,17.0,-8.6,20.8,41.3,11.5,12.4
COC(=O)C1=C(C)N(Cc2ccc(C(F)(F)F)cc2)C(=NCc2ccc3c(c2)OCO3)NC1c1cccc(Cl)c1 (stereo unspecified),49.0*,.,.,.,28.7,.,31.0*,29.9,13.7*,33.7
O=c1cc(-c2ccccc2Cl)oc2c(NS(=O)(=O)c3ccccc3C(F)(F)F)ccc(O)c12,17.8,37.0,3.0,-7.7,0.1,-22.6,.,.,.,.
COc1ccc(-c2ccc(C(=O)Nc3cc(OC)c(OC)c(OC)c3)c3occc23)c(C)c1,61.5*,.,.,.,0.3,.,30.2*,48.6*,8.6,10.4
COc1ccc(N2CCN(CCNS(=O)(=O)c3cccc4nsnc34)CC2)cc1,9.2,.,.,.,5.1,.,.,.,.,.
COc1ccc(-c2nn3c(-c4ccc(F)cc4)nnc3s2)cc1,-4.5,7.7,7.1,-13.7,-0.9,-6.3,.,.,.,.
O=C(Nc1cccc(S(=O)(=O)N2CCOCC2)c1)C1=NN(c2ccccc2)C(=O)CC1,-27.9,11.3,2.6,-0.8,20.1,-13.8,.,.,.,.
O=C(COC(=O)[C@@H]1CC(O)CN1S(=O)(=O)c1ccccc1[N+](=O)[O-])Nc1ccc2ccccc2c1 (stereo partly specified),67.8*,12.0,0.5,0.2,25.4,1.2,40.6*,49.7*,15.7*,12.7
Cc1cccc(/C(N)=N/OC(=O)c2ccc(F)cc2)c1,-6.0,7.7,-0.4,-7.3,5.1,-3.8,.,.,.,.
O=S(=O)(c1ccc2c(c1)CCCC2)N1CCNCC1,-8.8,5.5,-0.3,5.5,-2.4,-20.0,.,.,.,.
COc1ccc(NC(=O)COc2ccc(/C=N/O)cc2OC)cc1,17.3,17.5,-0.1,-8.7,4.1,13.0,.,.,.,.
CCN(CC)S(=O)(=O)c1ccc(-c2csc(C)n2)s1,-6.7,18.7,-0.2,-9.5,11.9,-22.7,.,.,.,.
CCc1nnc(NC(=O)C(CC)CC)s1,-14.5,7.1,1.1,-10.6,0.4,-3.1,.,.,.,.
O=C(COc1ccccc1Cl)NC(=S)Nc1ccc(CN2CCOCC2)cc1,73.4*,9.3,-0.2,-31.0,12.2,-21.6,46.7*,51.3*,11.0,11.5
CC(C)CCN(C)[C@H]1C[C@H]2c3[nH]c4ccccc4c3CCN2C[C@H]1[C@H](C)O,-17.8,.,.,.,11.5,.,.,.,.,.
CC(C)CCNS(=O)(=O)c1cc2c3c(c1)CCN3C(=O)CC2,-16.2,-6.7,-0.9,-0.7,7.5,-8.7,.,.,.,.
SMILES,TAAR1 antag,OX1R antag-1,NTR1 agonist,OX1R antag-2,TAAR1 agonist,CHO parental Ca,nonsel antag count,TAAR1 antag conf,Ga16 nonsel ag,TAAR1 ag count
CCCCOc1ccc(CNn2c(C)nc3ccccc3c2=O)cc1,59.0*,5.0,14.3,-3.3,10.2,-31.7,29.0*,43.5,2.5,1.8
CCC(C)N1CCNCC1 (stereo unspecified),-3.6,11.6,-0.7,-18.7,0.6,-15.3,.,.,.,.
O=C(Nn1cnnc1)c1cc(Br)ccc1Cl,-13.9,8.0,-0.4,8.3,0.3,5.4,.,.,.,.
COc1ccc(O)c(/C=N/NC(=S)Nc2cccc(S(=O)(=O)N(C)C)c2)c1,68.2*,27.7,.,-2.1,25.4,13.6,49.7*,62.2*,18.8*,25.4
CC(C)C1C(=O)N(Cc2cn(CCC3OCCO3)nn2)CCS(=O)(=O)N1Cc1ccc(-c2ccc(Cl)cc2)cc1 (stereo unspecified),53.1*,.,.,.,11.1,.,29.7*,31.4,7.7,3.5
CC(C)(C)N(NC(=O)Nc1ccc(F)cc1)C(=O)c1ccccc1,-10.8,8.9,-0.1,-2.1,4.8,-9.8,.,.,.,.
COC(=O)c1cc2c(c3c4cc(C)ccc4n(C(=O)c4ccccc4)c13)C(=O)N(Cc1ccccc1)C2,66.7*,.,.,.,8.4,.,28.9*,56.5*,7.2,4.5
CC(C)C[C@@H]1COc2cc(NCCO)ccc2S(=O)(=O)N1,-18.8,.,.,.,0.1,.,.,.,.,.
CCCCS(=O)(=O)N1CCCc2nc(-c3ccccc3)ccc21,-15.8,.,.,.,-1.5,.,.,.,.,.
O=S(=O)(/N=C(/Nc1ccc(Cl)c(S(=O)(=O)N2CCOCC2)c1)c1ccc(F)cc1)c1ccccc1,70.6*,36.3,4.6,-13.6,15.0,-10.9,32.9*,57.0*,11.1,13.5
